Sampled rows, rich in hits. Any-hit rate of the full collection: about 3.5%.
MrgX1 ag: activates human MrgX1 receptor signaling; B-score at 10 µM; Q96LB2; MrgX1-HEK293 cells, Fluo-4 calcium fluorescence, agonist mode; stronger effect = higher value; 0.44% of 310,000 active;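 active = calcium response B-score plate-corrected fluorescence ratio at least 3 library SD, with starting fluorescence B-score inside 5 SD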
Target sequence (Q96LB2 whole entry, looked up): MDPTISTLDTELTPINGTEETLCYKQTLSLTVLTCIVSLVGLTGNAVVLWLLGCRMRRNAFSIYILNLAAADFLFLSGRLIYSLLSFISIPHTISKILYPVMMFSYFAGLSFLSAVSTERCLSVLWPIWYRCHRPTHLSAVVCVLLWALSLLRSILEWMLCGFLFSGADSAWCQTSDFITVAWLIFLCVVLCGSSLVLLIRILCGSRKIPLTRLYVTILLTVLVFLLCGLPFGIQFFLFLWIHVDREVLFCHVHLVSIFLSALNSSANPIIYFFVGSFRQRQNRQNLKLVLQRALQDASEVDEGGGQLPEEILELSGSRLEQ
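System: HEK293 cells stably expressing human MrgX1 receptor; Dosing: test compound in the initial addition of three; Schedule: overnight plating, then 30 min 37 °C plus 30 min room-temperature dye loading; Detection: kinetic calcium dye fluorescence, Fluo-4 NW; Controls: per-plate positive and negative controls for Z′ factor.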
MrgX1 allo act: human MrgX1 positive allosteric modulation, primary screen. Q96LB2. MrgX1-HEK293, Fluo-4 calcium flux, FDSS; stronger effect = higher value. B-score at 10 µM. 0.63% of 310,000 active. AID 588675;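 active = plate-corrected calcium response at least 3 library SD above typical, normal starting fluorescence, not activating the receptor alone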;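 also: compound read alongside a low EC10 to EC30 dose of BAM8-22 agonist; peak minus trough fluorescence over baseline measured at the second addition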
MrgX1 antagonist: human MrgX1 receptor antagonism, primary screen; Q96LB2; MRGX1-HEK293 calcium flux, Fluo-4, BAM8-22 antagonism; stronger effect = lower value; B-score at 10 µM; 1.3% of 310,000 active;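 active = calcium-response B-score plate-corrected more than 3 library SD below zero, starting fluorescence within 5 deviations, no agonist response on first addition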;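 also: peak minus trough fluorescence over baseline after final BAM8-22 challenge near maximal dose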
RGS4 block: human RGS4 inhibition | HEK293 M3R/RGS4 inducible, Fluo-4 calcium flux; stronger effect = higher value; triggered by carbachol at its EC20 | B-score at 10 µM | 0.45% of 310,000 active;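 active = B-score, a plate-corrected calcium signal, over three deviations above library mean, with baseline fluorescence within five deviations of library mean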;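 also: RGS4 expression induced by doxycycline in cells with stable M3 receptor; B-score is computed from the integrated fluorescence ratio over baseline after carbachol; higher B-score means a larger calcium signal and so more RGS4 inhibition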
Target sequence (P49798 whole entry, looked up): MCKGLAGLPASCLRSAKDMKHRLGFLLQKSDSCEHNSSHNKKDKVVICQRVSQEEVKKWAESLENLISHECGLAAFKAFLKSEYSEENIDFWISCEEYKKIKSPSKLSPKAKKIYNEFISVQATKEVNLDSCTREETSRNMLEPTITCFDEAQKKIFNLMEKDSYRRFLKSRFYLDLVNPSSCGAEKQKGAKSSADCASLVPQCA
RGS4 act: potentiators or activators of RGS4 | AID 463111 | HEK293 M3R/inducible RGS4, carbachol calcium flux Fluo4; stronger effect = lower value | B-score at 10 µM | 0.92% of 310,000 active;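 active = B-score of the integrated calcium signal more than 4 SD below the library mean, with starting fluorescence not abnormally high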;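 also: negative B-score means reduced calcium response which marks RGS4 activation or potentiation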
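Reagent: ECmax carbachol challenge; Test system: M3R-expressing HEK293 line, RGS4 induced by doxycycline; Schedule: overnight RGS4 induction, 30 min dye load 37 °C, 20 min compound RT; Detection: calcium dye Fluo4 fluorescence; Read-out: Agonist-evoked peak-minus-minimum fluorescence over baseline, integrated ratio, B score.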
RGS4 act valid: RGS4 activation, validation assay. inhibition, % at 10 µM. 89% of 1,100 active. HEK293 M3R/RGS4 inducible, carbachol calcium flux Fluo4. shares compounds with RGS4 act;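 active = inhibition above 3 SD of the buffer control wells, cut at about 41% in these data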;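 also: signal is the integrated peak-minus-minimum Fluo4 fluorescence over baseline ratio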
M3R Ca counter: counter-screen for RGS4 activators: effect in non-induced cells | HEK293 M3R non-induced RGS4, Fluo4 calcium flux; after carbachol challenge at its EC90 | 82% of 1,100 active | AID 602283 | shares compounds with RGS4 act | inhibition, % at 10 µM;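 active = inhibition exceeding 3 SD of buffer-only control wells, cut at about 26% in these data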;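 also: percent drop in integrated peak-minus-baseline over baseline Fluo4 ratio after carbachol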
MrgX1 ag confirm: confirmation of human MrgX1 receptor agonists | shares compounds with MrgX1 ag | MrgX1-HEK293, Fluo-4 calcium fluorescence, FDSS | activation, % at 10 µM | 78% of 600 active;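 active = calcium signal rise, corrected for plate position, at least 3 library SD high, with starting brightness within 5 such deviations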
MrgX1 allo conf: reconfirmed allosteric activator of human MrgX1 receptor. shares compounds with MrgX1 allo act. activation (ratio percentage), % at 10 µM. MrgX1-HEK293, Fluo-4 calcium fluorescence, FDSS. AID 602413. 13% of 1,200 active;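 active = ratio at least 3 SD above the weak peptide control, stable starting fluorescence, no direct agonism earlier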;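 also: compound followed by low BAM8-22 agonist challenge near EC20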
MrgX1 antag conf: human MrgX1 receptor antagonism, re-confirmation screen | shares compounds with MrgX1 antagonist | AID 602420 | remaining BAM8-22 calcium response % of control (stronger effect = lower value), % at 10 µM | 19% of 2,300 active | MrgX1-HEK293, BAM8-22 calcium flux, Fluo-4; stronger effect = lower value;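 active = remaining agonist calcium response no higher than 100% minus 3 SD of agonist-only control wells, with starting fluorescence near control levels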;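 also: agonist BAM8-22 given at a near maximal EC90 to ECmax level; peak minus minimum fluorescence divided by baseline after agonist addition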
HEK293 Ca flux: counter-screen for MrgX1 antagonists: effect in parental HEK293 cells | shares compounds with MrgX1 antagonist | fluorescence ratio F(max-min)/F0 at 10 µM | Fluo-4 calcium fluorescence, FDSS | AID 624111 | 2% of 4,000 active;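 active = duplicate-averaged calcium fluorescence ratio at least three times the standard deviation of buffer wells, a nonspecific response in parental cells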
HEK293 Ca counter: activity in parental HEK293 cells without MrgX1 | parental HEK293 calcium flux, Fluo-4 fluorescence ratio; stronger effect = higher value | fluorescence ratio F(max-min)/F0 at 10 µM | shares compounds with MrgX1 antagonist | 0.4% of 4,000 active;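 active = calcium fluorescence ratio, averaged over duplicates, at least 3 SD of the buffer-well ratio, meaning a nonspecific response in receptor-free cells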;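 also: untransfected parental HEK293 lacking MrgX1 used as counterscreen for MrgX1 allosteric activators; fluorescence change taken during the second addition on a kinetic imager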
HEK293 Ca cntr2: activity in parental HEK293 cells lacking MrgX1 receptor. AID 624115. Fluo-4 calcium fluorescence (FDSS); stronger effect = higher value. fluorescence ratio F(max-min)/F0 at 10 µM. 8.7% of 4,000 active. shares compounds with MrgX1 antagonist;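 active = calcium fluorescence ratio at least three times the spread of buffer wells, meaning a non-specific response in parental cells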
Large screens that a line does not name were inactive (follow-up assays come after a bar, where shown).

CCCCc1ccc(N/C(N)=N/c2nc(C)cc(C)n2)cc1	MrgX1 ag 87, RGS4 act -9.6 | RGS4 act valid 38 | M3R Ca counter 84 | MrgX1 ag confirm 511% | HEK293 Ca flux inactive | HEK293 Ca counter inactive | HEK293 Ca cntr2 113
Cc1cccc(CCN(C(=O)c2csnn2)C(C(=O)NC2CCCC2)c2ccco2)c1 (centres undefined)	none
CCN(Cc1ccccc1)S(=O)(=O)c1ccc(C(=O)N(CCCN(C)C)c2nc3cc(C)cc(C)c3s2)cc1	none
OCCCNc1ncnc2oc(-c3ccccc3)c(-c3ccccc3)c12	MrgX1 antagonist -5, RGS4 act -8.4 | RGS4 act valid inactive | M3R Ca counter inactive | MrgX1 antag conf inactive | HEK293 Ca flux inactive | HEK293 Ca counter inactive | HEK293 Ca cntr2 inactive
Cc1onc(-c2c(Cl)cccc2Cl)c1C(=O)NC1CCCCC1	none
CCCOc1ccc(C(=O)NC(=S)NNC(=O)c2c(-c3ccccc3)noc2C)cc1	MrgX1 ag 105, RGS4 act -11 | RGS4 act valid 92 | M3R Ca counter 82 | MrgX1 ag confirm 690% | HEK293 Ca flux inactive | HEK293 Ca counter inactive | HEK293 Ca cntr2 115
COc1ccc(-c2nnc3n2CCCCC3)cc1OC	none
COc1ccccc1NC(=O)CCCc1nc(-c2ccc(OC)c(OC)c2)no1	none
O=C(CSc1nc2ccccc2c2c1CCCC2)N1CCOCC1	MrgX1 allo act 19, RGS4 act -9.3 | RGS4 act valid 92 | M3R Ca counter 92 | MrgX1 allo conf inactive | HEK293 Ca flux inactive | HEK293 Ca counter inactive | HEK293 Ca cntr2 inactive
COc1ccccc1C(=O)Nc1nc(-c2ccc(S(=O)(=O)N3CCOCC3)cc2)cs1	MrgX1 antagonist -8.3, RGS4 act -9.6 | RGS4 act valid 92 | M3R Ca counter 58 | MrgX1 antag conf 51% | HEK293 Ca flux inactive | HEK293 Ca counter inactive | HEK293 Ca cntr2 inactive
CN(C(=O)COC(=O)c1cccnc1Nc1ccccc1F)C1CCS(=O)(=O)C1 (centres undefined)	none
COc1ccc(-c2nc(NC(=O)c3[nH]c(C)c(C(C)=O)c3C)sc2C)cc1	MrgX1 antagonist -8.5, RGS4 act -11 | RGS4 act valid 92 | M3R Ca counter 92 | MrgX1 antag conf 53% | HEK293 Ca flux inactive | HEK293 Ca counter inactive | HEK293 Ca cntr2 inactive
COc1ccc(-c2csc3ncnc(NCCO)c23)cc1	none
Cc1nc2ccccn2c1-c1csc(Nc2cccc(O)c2)n1	RGS4 act -8.4 (no result: MrgX1 ag, MrgX1 allo act, MrgX1 antagonist) | RGS4 act valid 57 | M3R Ca counter inactive

Compound activity as filed in PubChem.
